Data: ChEMBL document CHEMBL1143542, “Structure-activity relationships of bivalent aminoglycosides and evaluation of their microbiological activities” (2005)
≈ marks a conversion by molar mass, not a printed value.

How the values were obtained:
Enterococcus faecalis = experiment: In vitro minimum inhibitory concentration against Enterococcus faecalis 29212; type: functional
Procedure, shortened: (§1)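 Broth microdilution following CLSI M100-S12. Stocks were 10 mg/mL in water, diluted in Mueller–Hinton broth to a top level of 128, then serially 2-fold in plates. Bacteria in cation-adjusted Mueller–Hinton broth were mixed 1:1 with drug and incubated 16–20 h at 35 °C. MIC was the lowest concentration with no visible growth. Run in duplicate with no-antibiotic and no-inoculum (sterility) controls.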

Escherichia coli = experiment: In vitro minimum inhibitory concentration against Escherichia coli ATCC 25922; type: functional; procedure, shortened: as §1
Pseudomonas aeruginosa [1] = experiment: In vitro minimum inhibitory concentration against Pseudomonas aeruginosa PAO-1; type: functional; procedure, shortened: as §1
Pseudomonas aeruginosa [2] = experiment: In vitro minimum inhibitory concentration against Pseudomonas aeruginosa ATCC 27853; type: functional; procedure, shortened: as §1
Staphylococcus aureus [3] = experiment: In vitro minimum inhibitory concentration against Staphylococcus aureus ATCC 29213; type: functional; procedure, shortened: as §1
Staphylococcus aureus [4] = experiment: In vitro minimum inhibitory concentration against Staphylococcus aureus MRSA 3359; type: functional; procedure, shortened: as §1
Pseudomonas aeruginosa [5] = experiment: Susceptibility testing against Pseudomonas aeruginosa PAE_NUH20; S=Susceptible; type: functional, organism-based
Procedure, shortened: (§2)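 Disk diffusion susceptibility profiling against a panel of empirically used antipseudomonal antibiotics. Each strain was categorised as susceptible (S) or intermediate (I).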

Pseudomonas aeruginosa [6] = experiment: Susceptibility testing against Pseudomonas aeruginosa PAE_NUH01; R=Resistant; type: functional, organism-based
Procedure, shortened: (§3)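 Disk diffusion susceptibility profiling of P. aeruginosa reference and clinical isolates against empirically used antipseudomonal antibiotics. Each isolate was categorised as susceptible, intermediate or resistant.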

Pseudomonas aeruginosa [7] = experiment: Susceptibility testing against Pseudomonas aeruginosa PAE_NUH19; S=Susceptible; type: functional, organism-based; procedure, shortened: as §2
Pseudomonas aeruginosa [8] = experiment: Susceptibility testing against Pseudomonas aeruginosa PAE_NUH22; S=Susceptible; type: functional, organism-based; procedure, shortened: as §2
Pseudomonas aeruginosa [9] = experiment: Susceptibility testing against Pseudomonas aeruginosa PAE_NUH21; S=Susceptible; type: functional, organism-based; procedure, shortened: as §2
Pseudomonas aeruginosa [10] = experiment: Susceptibility testing against Pseudomonas aeruginosa PAE_NUH06; S=Susceptible; type: functional, organism-based; procedure, shortened: as §2
Pseudomonas aeruginosa [11] = experiment: Susceptibility testing against Pseudomonas aeruginosa PAE_NUH03; S=Susceptible; type: functional, organism-based; procedure, shortened: as §2
Pseudomonas aeruginosa [12] = experiment: Susceptibility testing against Pseudomonas aeruginosa PAE_NUH04; S=Susceptible; type: functional, organism-based; procedure, shortened: as §2
Pseudomonas aeruginosa [13] = experiment: Susceptibility testing against Pseudomonas aeruginosa PAE_NUH17; S=Susceptible; type: functional, organism-based; procedure, shortened: as §2
Pseudomonas aeruginosa [14] = experiment: Susceptibility testing against Pseudomonas aeruginosa PAE_NUH23; S=Susceptible; type: functional, organism-based; procedure, shortened: as §2
Pseudomonas aeruginosa [15] = experiment: Susceptibility testing against Pseudomonas aeruginosa PAE_NUH02; R=Resistant; type: functional, organism-based; procedure, shortened: as §3
Pseudomonas aeruginosa [16] = experiment: Susceptibility testing against Pseudomonas aeruginosa PAE_NUH05; S=Susceptible; type: functional, organism-based; procedure, shortened: as §2
Pseudomonas aeruginosa [17] = experiment: Susceptibility testing against Pseudomonas aeruginosa PAE_NUH18; S=Susceptible; type: functional, organism-based; procedure, shortened: as §2
Pseudomonas aeruginosa [18] = experiment: Susceptibility testing against Pseudomonas aeruginosa ATCC 27853; S=Susceptible; type: functional, organism-based; procedure, shortened: as §2
Pseudomonas aeruginosa [19] = experiment: Susceptibility testing against Pseudomonas aeruginosa PAE_NUH07; R=Resistant; type: functional, organism-based; procedure, shortened: as §3
Pseudomonas aeruginosa [20] = experiment: Susceptibility testing against Pseudomonas aeruginosa PAE_NUH24; S=Susceptible; type: functional, organism-based; procedure, shortened: as §2
Pseudomonas aeruginosa [21] = experiment: Susceptibility testing against Pseudomonas aeruginosa PAE_NUH25; S=Susceptible; type: functional, organism-based; procedure, shortened: as §2
Pseudomonas aeruginosa [22] = experiment: In vitro minimum inhibitory concentration against Pseudomonas aeruginosa PAO-1 Minimum inhibitory concentration against Pseudomonas aeruginosa PAO-1; type: functional; procedure, shortened: as §1

With `CCN(CCCN(CC)C[C@@H](O)CO[C@@H]1[C@@H](O)[C@H](N)C[C@H](N)[C@H]1O[C@H]1O[C@H](CN)[C@@H](O)[C@H](O)[C@H]1N)C[C@@H](O)CO[C@@H]1[C@@H](O)[C@H](N)C[C@H](N)[C@H]1O[C@H]1O[C@H](CN)[C@@H](O)[C@H](O)[C@H]1N` the MIC (Enterococcus faecalis) was over 50 µg/mL, the MIC (Escherichia coli) was 12.5 µg/mL (≈ 14.1 µM) and the MIC (Pseudomonas aeruginosa [1]) was 6.3 µg/mL (≈ 7.1 µM). For the same compound, the MIC (Pseudomonas aeruginosa [2]) was 6.3 µg/mL (≈ 7.1 µM), the MIC (Staphylococcus aureus [3]) was 3.1 µg/mL (≈ 3.49 µM) and the MIC (Staphylococcus aureus [4]) was 50 µg/mL (≈ 56.4 µM).

`CCN1CCN(C(=O)N[C@@H](C(=O)N[C@@H]2C(=O)N3[C@@H]2SC(C)(C)[C@@H]3C(=O)O)c2ccccc2)C(=O)C1=O.C[C@]1(Cn2ccnn2)[C@H](C(=O)O)N2C(=O)C[C@H]2S1(=O)=O` was tested, and the Activity (Pseudomonas aeruginosa [5]) was “Susceptible”, the Activity (Pseudomonas aeruginosa [6]) was “Resistant” and the Activity (Pseudomonas aeruginosa [7]) was “Susceptible”. For the same compound, the Activity (Pseudomonas aeruginosa [8]) was “Susceptible”, the Activity (Pseudomonas aeruginosa [9]) was “Susceptible” and the Activity (Pseudomonas aeruginosa [10]) was “Susceptible”. The Activity (Pseudomonas aeruginosa [11]) was “Susceptible”, the Activity (Pseudomonas aeruginosa [12]) was “Susceptible” and the Activity (Pseudomonas aeruginosa [13]) was “Susceptible”. For the same compound, the Activity (Pseudomonas aeruginosa [14]) was “Susceptible”, the Activity (Pseudomonas aeruginosa [15]) was “Resistant” and the Activity (Pseudomonas aeruginosa [16]) was “Susceptible”. The Activity (Pseudomonas aeruginosa [17]) was “Susceptible”, the Activity (Pseudomonas aeruginosa [18]) was “Susceptible” and the Activity (Pseudomonas aeruginosa [19]) was “Resistant”. The Activity (Pseudomonas aeruginosa [20]) was “Susceptible” and the Activity (Pseudomonas aeruginosa [21]) was “Susceptible”.

In the case of `NC[C@@H]1C[C@H](O)[C@@H](N)[C@H](O[C@H]2[C@H](O)[C@@H](OC[C@@H](O)CNCCCNC[C@@H](O)CO[C@@H]3[C@@H](O)[C@H](O[C@H]4O[C@H](CN)[C@@H](O)C[C@H]4N)[C@@H](N)C[C@H]3N)[C@H](N)C[C@@H]2N)O1`, the MIC (Pseudomonas aeruginosa [22]) is reported as 1.3 µg/mL (≈ 1.63 µM), the MIC (Enterococcus faecalis) is reported as over 20.9 µg/mL and the MIC (Escherichia coli) is reported as 20.9 µg/mL (≈ 26.2 µM). It also gave an MIC (Pseudomonas aeruginosa [2]) of 2.6 µg/mL (≈ 3.25 µM), an MIC (Staphylococcus aureus [3]) of 1.3 µg/mL (≈ 1.63 µM) and an MIC (Staphylococcus aureus [4]) of 10.4 µg/mL (≈ 13 µM).
